Drawing on ChEMBL document CHEMBL1135931, “Rational design, synthesis, and biological activity of novel conformationally restricted vitamin D analogues, (22R)- and (22S)-22-ethyl-1,25-dihydroxy-23,24-didehydro-24a,24b-dihomo-20-epivitamin D(3)” (2002), this text covers Activity for five molecules.

One test deals with Rattus norvegicus. The test is described as follows: Calcemic activity (in vivo bone calcium mobilization) was measured by the rise in serum calcium in vitamin D and Ca deficient rats by colorimetric assay. The format is functional. Also on record: concentration or dose not given beside the values. In outline:
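Weanling male rats on vitamin D-deficient low-calcium diet (0.03% Ca, 0.6% P) for 3 weeks; single intravenous dose of 1 μg analogue in ethanol (50 μL) or vehicle alone. Serum calcium read colorimetrically (o-cresolphthalein complexone) at 0, 6, 12, 24 and 48 h post-dose; activity expressed as percent of 1,25-(OH)2D3.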

Test [1] has as its target T1, Vitamin D3 receptor (Bos taurus) (UniProt Q28037).
T1 sequence (whole entry): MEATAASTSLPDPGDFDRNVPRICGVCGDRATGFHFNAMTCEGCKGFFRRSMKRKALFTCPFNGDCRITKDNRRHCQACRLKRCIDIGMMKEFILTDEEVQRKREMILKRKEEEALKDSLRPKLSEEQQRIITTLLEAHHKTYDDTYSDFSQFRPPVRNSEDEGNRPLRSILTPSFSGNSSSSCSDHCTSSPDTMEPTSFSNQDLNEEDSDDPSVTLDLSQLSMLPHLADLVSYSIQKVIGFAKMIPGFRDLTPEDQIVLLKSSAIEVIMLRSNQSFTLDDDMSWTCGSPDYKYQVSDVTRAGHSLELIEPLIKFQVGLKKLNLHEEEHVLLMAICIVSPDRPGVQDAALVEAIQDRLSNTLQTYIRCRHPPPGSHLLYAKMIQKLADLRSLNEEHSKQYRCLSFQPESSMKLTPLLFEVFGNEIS
The test is described as follows: Relative affinity for bovine thymus Vitamin D3 receptor (VDR). The method, boiled down:
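Bovine thymus VDR in 0.05 M phosphate pH 7.4, 0.3 M KCl, 5 mM DTT; incubated with 0.1 nM [3H]-1,25-(OH)2D3 plus graded analogue, 19 h at 4 °C. Dextran-coated charcoal separation 20 min at 4 °C, centrifuge 1000g 10 min, supernatant counted; duplicate. Relative affinity at 50% displacement, as percent of 1,25-(OH)2D3.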

Another test concerns C3H 10T1/2. The test is described as follows: Cells were harvested and were assayed for luciferase and -galactosidase activities (Transcriptional activity). It is filed as functional, Mus musculus. In outline:
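10T1/2 cells in DMEM with 10% charcoal-stripped FBS, 37 °C, 5% CO2; calcium-phosphate transfection 12 h with SPP×3-TK-LUC reporter, pCMX-β-GAL internal control, pUC18 carrier. Ligand 10^-11 to 10^-7 M for 48 h; luciferase normalized to β-galactosidase, duplicate points. Relative activity taken at ED50, as percent of 1,25-(OH)2D3.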

The subject of a further test is HL-60. In words: Differentiation activity of human promyelocytic leukemia cells (HL-60) determined by an NBT reduction assay method. The format is functional.

Regarding `C=C1/C(=C\C=C2/CCC[C@]3(C)[C@@H]([C@@H](C)[C@H](/C=C/CCC(C)(C)O)CC)CC[C@@H]23)C[C@@H](O)C[C@@H]1O`, the Activity in the test with Rattus norvegicus was 38%; in test [1], 0.2%; in the test on C3H 10T1/2, 33%; in the test on HL-60, 77%.

As for `C=C1/C(=C\C=C2/CCC[C@]3(C)[C@@H]([C@H](C)CCCC(C)(C)O)CC[C@@H]23)C[C@@H](O)C[C@@H]1O` [CALCITRIOL], the Activity (in the test with Rattus norvegicus; in test [1]; in the test with C3H 10T1/2; in the test with HL-60) was 100% in each case.

Turning to `C=C1/C(=C\C=C2/CCC[C@]3(C)[C@@H]([C@@H](C)[C@@H](/C=C/CCC(C)(C)O)CC)CC[C@@H]23)C[C@@H](O)C[C@@H]1O`, the Activity with Rattus norvegicus is 140%; in test [1] it was 14%; with C3H 10T1/2, 2500%; with HL-60, 9800%.

With `C=C1/C(=C\C=C2/CCC[C@]3(C)[C@@H]([C@@H](C)[C@@H](C)CCC(C)(C)O)CC[C@@H]23)C[C@@H](O)C[C@@H]1O`, the Activity is 5% with Rattus norvegicus, 0.4% in test [1], 3% in the test with C3H 10T1/2 and 8% in the test with HL-60.

Turning to `C=C1/C(=C\C=C2/CCC[C@]3(C)[C@@H]([C@@H](C)[C@H](C)CCC(C)(C)O)CC[C@@H]23)C[C@@H](O)C[C@@H]1O`, the Activity in the test on Rattus norvegicus was 220%; in test [1], 1100%; with C3H 10T1/2, 10000%; with HL-60 it was 12000%.
